Test results taken from ChEMBL document CHEMBL1145346, “Probing hot spots at protein-ligand binding sites: a fragment-based approach using biophysical methods” (J Med Chem, 2006).
The source made the active and inactive calls. The rule behind the calls is not given here.

Key:
[1] = target: T1, 2-dehydropantoate 2-reductase (Escherichia coli K-12, UniProt P0A9J4); assay: Binding affinity to Escherichia coli KPR; type: single protein
T1 sequence (P0A9J4 whole entry): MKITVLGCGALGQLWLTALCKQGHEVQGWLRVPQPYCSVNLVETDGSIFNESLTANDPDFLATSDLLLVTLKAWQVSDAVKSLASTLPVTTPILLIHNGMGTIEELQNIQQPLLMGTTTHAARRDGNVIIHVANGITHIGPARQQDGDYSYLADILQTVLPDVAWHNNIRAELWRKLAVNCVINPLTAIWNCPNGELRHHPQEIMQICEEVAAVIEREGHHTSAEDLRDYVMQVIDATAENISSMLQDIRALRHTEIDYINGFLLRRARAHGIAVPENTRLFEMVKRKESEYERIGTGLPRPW
Outline: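 Isothermal titration calorimetry with His6-tagged E. coli KPR in 0.1 M HEPES/HCl, pH 7.7, at 27 °C. Data were corrected for heat of dilution and fitted to a single-site binding model. For weak ligands (Kd > 100 µM), stoichiometry was fixed at n = 1, determined from active-site titrations with NADPH or NADP+. Errors are from curve fitting for single runs, or SD across multiple experiments.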

[2] = target: T1, 2-dehydropantoate 2-reductase; assay: Inhibition of Escherichia coli KPR; type: single protein
Outline: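 His6-tagged E. coli KPR assayed at pH 7.5-7.7. It catalyses ketopantoate reduction with NADPH as cofactor. In the screen, ligand was tested at 1 mM with 20 µM NADPH, 1 mM ketopantoate and 2 nM enzyme. Ki was measured with five inhibitor concentrations against six NADPH concentrations, with NADPH as the varied substrate, and data were fitted to competitive or noncompetitive inhibition equations.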

[3] = target: T2, 2-dehydropantoate 2-reductase (Escherichia coli K-12) (UniProt P0A9J4); assay: Inhibition of Escherichia coli KPR at 1 mM
T2 sequence (whole entry): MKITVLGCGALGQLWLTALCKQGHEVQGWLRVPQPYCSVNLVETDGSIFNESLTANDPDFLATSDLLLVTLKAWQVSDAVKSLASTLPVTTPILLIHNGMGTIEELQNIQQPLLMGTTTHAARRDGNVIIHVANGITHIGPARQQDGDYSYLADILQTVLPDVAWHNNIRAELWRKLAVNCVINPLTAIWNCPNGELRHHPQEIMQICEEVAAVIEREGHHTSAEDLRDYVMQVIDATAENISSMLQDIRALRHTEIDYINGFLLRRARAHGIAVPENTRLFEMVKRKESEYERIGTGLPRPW
Outline: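 Single-point screen of His6-tagged E. coli KPR activity at pH 7.5-7.7. Ligand was tested at 1 mM with 20 µM NADPH, 1 mM ketopantoate and 2 nM enzyme. The result is reported as percent inhibition.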

[4] = target: T2, 2-dehydropantoate 2-reductase (Escherichia coli K-12); assay: Inhibition of Escherichia coli KPR at 5 mM
[5] = target: T2, 2-dehydropantoate 2-reductase (Escherichia coli K-12); 11 mM
[6] = target: T2, 2-dehydropantoate 2-reductase (Escherichia coli K-12); assay: Inhibition of Escherichia coli KPR at 20 mM
[7] = target: 2-dehydropantoate 2-reductase (Escherichia coli) (UniProt P0A9J4); assay: Inhibition of Escherichia coli KPR

Nc1ncnc2c1ncn2[C@@H]1O[C@H](COP(=O)(O)OP(=O)(O)OC[C@H]2OC(O)[C@H](O)[C@@H]2O)[C@@H](O)[C@H]1O (stereo partly drawn) [ADENOSINE DIPHOSPHATE RIBOSE]
Kd [1]: 6300 µM

NC(=O)C1=CN(C2OC(COP(=O)(O)OP(=O)(O)OC[C@H]3O[C@@H](n4cnc5c(N)ncnc54)[C@H](O)[C@@H]3O)[C@H](O)[C@@H]2O)C=CC1 (stereo partly drawn)
Kd [1]: 66 µM

Nc1ncnc2c1ncn2[C@@H]1O[C@H](COP(=O)(O)OP(=O)(O)O)[C@@H](O)[C@H]1O [ADENOSINE DIPHOSPHATE]
Kd [1]: 360 µM
Ki [2]: 1050 µM
Activity [3]: Active

Nc1ncnc2c1ncn2[C@@H]1O[C@H](COP(=O)(O)OP(=O)(O)OP(=O)(O)O)[C@@H](O)[C@H]1O [ADENOSINE TRIPHOSPHATE]
Kd [1]: 130 µM
Ki [2]: 610 µM
Activity [3]: Active

Nc1ncnc2c1ncn2[C@@H]1O[C@H](COP(=O)(O)OP(=O)(O)OCC2OC(O)[C@H](O)[C@@H]2O)[C@@H](O)[C@H]1O (stereo partly drawn)
inhibition [4]: 0%

Nc1ncnc2c1ncn2[C@@H]1O[C@H](COP(=O)(O)OP(=O)(O)OCC2OC(O)[C@H](O)[C@@H]2O)[C@@H](O)[C@H]1OP(=O)(O)O (stereo partly drawn)
Kd [1]: 61 µM
Ki [2]: 200 µM
Activity [3]: Active

Nc1ncnc2c1ncn2[C@@H]1O[C@H](COP(=O)(O)O)[C@@H](O)[C@H]1OP(=O)(O)O
Kd [1]: 100 µM
Ki [2]: 240 µM
Activity [3]: Active

NC(=O)c1cccnc1
inhibition [5]: 0%

NC(=O)c1ccc[n+]([C@@H]2O[C@H](COP(=O)([O-])O)[C@@H](O)[C@H]2O)c1
inhibition [4]: 0%

Nc1nc2c(ncn2[C@@H]2O[C@H](COP(=O)(O)OP(=O)(O)O)[C@@H](O)[C@H]2O)c(=O)[nH]1
Kd [1]: 373 µM

NC(=O)c1ccc[n+]([C@@H]2O[C@H](COP(=O)([O-])OP(=O)(O)OC[C@H]3O[C@@H](n4cnc5c(N)ncnc54)[C@H](O)[C@@H]3O)[C@@H](O)[C@H]2O)c1 [NADIDE]
Kd [1]: 6900 µM
inhibition [6]: 10%

NC(=O)c1ccc[n+]([C@@H]2O[C@H](COP(=O)([O-])OP(=O)(O)OC[C@H]3O[C@@H](n4cnc5c(N)ncnc54)[C@H](OP(=O)(O)O)[C@@H]3O)[C@@H](O)[C@H]2O)c1 [SODIUM beta-NICOTINAMIDE ADENINE DINUCLEOTIDE PHOSPHATE]
Kd [1]: 0.26 µM

O=P(O)(O)O [PHOSPHORIC ACID]
Ki [2]: 27000 µM

Nc1ncnc2c1ncn2[C@@H]1O[C@H](COP(=O)(O)O)[C@@H](O)[C@H]1O [ADENOSINE PHOSPHATE]
Kd [1]: > 5000 µM
Ki [2]: 6300 µM
Activity [3]: Active

Nc1nc2c(ncn2[C@@H]2O[C@H](COP(=O)(O)OP(=O)(O)OP(=O)(O)O)[C@@H](O)[C@H]2O)c(=O)[nH]1 [GUANOSINE TRIPHOSPHATE]
Kd [1]: 153 µM

NC(=O)c1ccc[n+]([C@@H]2O[C@H](COP(=O)([O-])OP(=O)(O)OC[C@H]3O[C@@H](n4cnc5c(N)ncnc54)[C@H](OP(=O)(O)O)[C@@H]3O)[C@@H](O)[C@H]2O)c1 [NICOTINAMIDE ADENINE DINUCLEOTIDE PHOSPHATE]
Kd [1]: 5.8 µM

B1: 2-dehydropantoate 2-reductase (Escherichia coli K-12), P0A9J4 (protein)
chain: MKITVLGCGALGQLWLTALCKQGHEVQGWLRVPQPYCSVNLVETDGSIFNESLTANDPDFLATSDLLLVTLKAWQVSDAVKSLASTLPVTTPILLIHNGMGTIEELQNIQQPLLMGTTTHAARRDGNVIIHVANGITHIGPARQQDGDYSYLADILQTVLPDVAWHNNIRAELWRKLAVNCVINPLTAIWNCPNGELRHHPQEIMQICEEVAAVIEREGHHTSAEDLRDYVMQVIDATAENISSMLQDIRALRHTEIDYINGFLLRRARAHGIAVPENTRLFEMVKRKESEYERIGTGLPRPW
Km [7]: 750 µM
